Assay results pooled from the literature.
Target: Ephrin type-A receptor 7 (EPHA7, Homo sapiens, UniProt Q15375)

| Structure (SMILES) | test | conditions | endpoint | result |
| --- | --- | --- | --- | --- |
| COc1ncccc1-c1cnn2ccc(N3CCN(C(=O)OC(C)C)CC3)nc12 | binding, competition with immobilised ligand | 1 µM | remaining binding | 100% |
| N#CC1(c2ccccn2)CCN(Cc2cc(C(=O)O)c(=O)n3ccccc23)CC1 | cell-free assay, competition with immobilised ligand | 1 µM | remaining binding | 100% |
| Cc1nn(C)cc1-c1nc2c(N3CCN(Cc4ccc(Cl)cc4)CC3)c(Cl)cnc2[nH]1 | binding, competition with immobilised ligand | 1 µM | remaining binding | 100% |
| Cn1cncc1[C@@](O)(COc1ccc(C#N)cc1-c1ccc(OC(F)(F)F)cc1)c1ccc(C#N)cc1 | cell-free assay, competition with immobilised ligand | 1 µM | remaining binding | 100% |
| COc1cc(Nc2ncc(F)c(Nc3ccc4c(n3)NC(=O)C(C)(C)O4)n2)cc(OC)c1OC | binding, competition with immobilised ligand | 10 µM | inhibition | 100% |
| Nc1ncc(-c2nc(N3CCOCC3)nc(N3CCOCC3)n2)c(C(F)F)n1 | cell-free assay, competition with immobilised ligand | 10 µM | remaining binding | 86% |
| O=c1[nH]c2ccccc2n1C1CCN(Cc2ccc(-c3[nH]c4cc5ncnc5cc4nc3-c3ccccc3)cc2)CC1 | cell-free assay | 0.5 µM | remaining signal | 109% |
| Cn1cc(-c2cccc(N3CCc4c(sc5c4CC(C)(C)C5)C3=O)c2CO)cc(Nc2ccncn2)c1=O | enzyme activity, inhibitor | 1 µM | inhibition | 83% |
| CC(C)(C)c1cc(C=C(C#N)C#N)cc(Br)c1O | enzyme activity, inhibitor | 0.5 µM | remaining activity | 107% |
| Cn1cc(-c2cc(F)cc(N3CCn4c(cc5c4CCCC5)C3=O)c2CO)cc(Nc2ccc(N3CCN(C4COC4)CC3)cn2)c1=O | enzyme activity, inhibitor | 0.1 µM | inhibition | 13% |
